Test results as given in ChEMBL document CHEMBL4118159, “Discovery of tetrahydroindazoles as a novel class of potent and in vivo efficacious gamma secretase modulators” (Bioorg Med Chem, 2018).

Biological target: Gamma-secretase
Test: Modulation of gamma secretase in human H4 cells expressing human wild type APP assessed as inhibition of amyloid beta 42 production after 22 hrs by electrochemiluminescence assay
Type: cell-based
Procedure, shortened: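 H4 cells overexpressing human APPwt, 10,000/well, were exposed to compound 22 h at 37°C, 5% CO2. Supernatant was diluted with medium on an MSD anti-Aβ42 plate and detected with S-tag 6E10 (1:50, 1 h). Read-out was electrochemiluminescence.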

Row | Compound | IC50 [nM]
1 | CCCCCn1ncc2c1CCC(Nc1nc3c(-c4ccc(F)cc4C)cccn3n1)C2 (stereo not drawn) | > 30000
2 | CCc1nnn2c1CCC(Nc1nc3c(-c4ccc(F)cc4C)cccn3n1)C2 (stereo not drawn) | 740
3 | CCn1ncc2c1CCC(Nc1nc3c(-c4ccccc4C)cccn3n1)C2 (stereo not drawn) | 160
4 | CCn1ncc2c1CCC(Nc1nc3c(-c4ccc(F)cc4)cccn3n1)C2 (stereo not drawn) | 180
5 | CCn1ncc2c1CCC(Nc1nc3c(-c4ccc(C)nc4)cccn3n1)C2 (stereo not drawn) | 670
6 | CCn1ncc2c1CCC(Nc1nc3c(-c4cnccc4C)cccn3n1)C2 (stereo not drawn) | 730
7 | CCn1ncc2c1CCC(Nc1nc3c(-c4ccccc4Cl)cccn3n1)C2 (stereo not drawn) | 60
8 | CCn1ncc2c1CCC(Nc1nc3c(-c4cncc(OC)c4)cccn3n1)C2 (stereo not drawn) | 200
9 | CCCn1ncc2c1CCC(Nc1nc3c(-c4ccc(F)cc4C)cccn3n1)C2 (stereo not drawn) | 60
10 | CCn1ncc2c1CC[C@@H](Nc1nc3c(-c4ccc(F)c(Cl)c4)cccn3n1)C2 | 9
11 | CCn1ncc2c1CCC(Nc1nc3c(-c4cncc(Cl)c4)cccn3n1)C2 (stereo not drawn) | 40
12 | Cc1cc(F)ccc1-c1cccn2nc(NC3CCc4c(cnn4CC(C)C)C3)nc12 (stereo not drawn) | 3400
13 | CCc1nnc2n1CCC(Nc1nc3c(-c4ccc(F)cc4C)cccn3n1)C2 (stereo not drawn) | 1390
14 | CCn1ncc2c1CCC(Nc1nc3c(-c4ccccc4)cccn3n1)C2 (stereo not drawn) | 70
15 | CCn1ncc2c1CCC(Nc1nc3c(-c4ccc(F)c(Cl)c4)cccn3n1)C2 (stereo not drawn) | 20
16 | Cc1cc(F)ccc1-c1cccn2nc(Nc3ccc4c(cnn4C)c3)nc12 | 1200
17 | CCn1ncc2c1CCC(Nc1nc3c(-c4cccnc4OC)cccn3n1)C2 (stereo not drawn) | 500
18 | CCn1ncc2c1CCC(Nc1nc3c(-c4cncc(C)c4)cccn3n1)C2 (stereo not drawn) | 200
